Screening data: PubChem, Sanford-Burnham Center for Chemical Genomics
hIAP act = human IAP activation; purified human IAP, CDP-Star luminescence, 30 min; stronger effect = higher value; 1 = vehicle-only enzyme, 0 = enzyme-free background; activation factor at 10 µM; hit rate 0.16% among 330,000; AID 2524;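 active means activation factor of the enzyme at least 2-fold when tested at 20 µM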
Target sequence (P09923 whole entry, looked up): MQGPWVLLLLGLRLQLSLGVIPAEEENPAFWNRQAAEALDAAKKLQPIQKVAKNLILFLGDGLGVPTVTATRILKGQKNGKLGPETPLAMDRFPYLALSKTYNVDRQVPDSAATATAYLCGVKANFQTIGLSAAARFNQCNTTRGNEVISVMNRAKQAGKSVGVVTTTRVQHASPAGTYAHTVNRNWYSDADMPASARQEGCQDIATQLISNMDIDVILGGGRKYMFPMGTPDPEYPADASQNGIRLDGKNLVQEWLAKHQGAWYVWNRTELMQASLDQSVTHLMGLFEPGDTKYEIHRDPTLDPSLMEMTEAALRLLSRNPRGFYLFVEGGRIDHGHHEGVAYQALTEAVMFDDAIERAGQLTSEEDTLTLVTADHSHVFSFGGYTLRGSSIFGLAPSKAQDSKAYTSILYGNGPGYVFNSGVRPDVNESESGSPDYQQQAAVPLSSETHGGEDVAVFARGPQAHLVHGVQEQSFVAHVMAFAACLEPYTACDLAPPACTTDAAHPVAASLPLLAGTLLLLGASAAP
bIAP inhibitor = intestinal alkaline phosphatase (bovine) inhibition | purified bovine IAP, CDP-star luminescence, 30 min | inhibition, % at 20 µM | 190,000 tested, under 10 active;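 active means over 50% inhibition of intestinal alkaline phosphatase at 20 µM in the single-dose screen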
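System: Purified bovine intestinal alkaline phosphatase (IAP) enzyme | Input: IAP diluted 1/65,000,000 in the well | Also added: CDP-star chemiluminescent phosphatase substrate, 30 µM final | Dosing: 20 µM single dose | Times: Enzyme reaction for 30 min at room temperature | Detection: Luminescence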
hIAP inh = human IAP inhibition; P09923; purified IAP, CDP-Star luminescence, 30 min; inhibition, % at 10 µM; hit rate 0.12% among 330,000; AID 2544;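 active means inhibition reaching a set limit with compound at 10 µM in the primary screen, cut at about 35% in these data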;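 further: plate controls were DMSO wells with enzyme for no effect and no-enzyme buffer wells for full effect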
mIAP block = mouse IAP inhibition; hit rate 0.2% among 330,000; purified mouse IAP, CDP-Star luminescence, 30 min; inhibition, % at 10 µM;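 active means inhibition of at least 40% at 10 µM in the primary screen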;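 further: plate controls were DMSO with enzyme for no effect and no enzyme wells for full effect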
mIAP act = mouse IAP activation; muIAP, CDP-Star luminescence, 30 min; stronger effect = higher value; 1 = vehicle-only enzyme signal, 0 = enzyme-free wells; activation factor at 10 µM; hit rate 0.24% among 330,000; AID 2805;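 active means activation factor of at least 2 at 20 µM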
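also added = chemiluminescent substrate CDP-Star | test system = mouse IAP enzyme | signal = chemiluminescence readout | compound = DMSO-dissolved test compounds | incubation = 30 min at room temperature | benchmarks = DMSO wells, no-enzyme wells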
bIAP act = increases bovine intestinal alkaline phosphatase activity; purified bovine IAP, CDP-star luminescence, 30 min; stronger effect = higher value; fold of DMSO-control signal, blank-subtracted; activation factor at 20 µM; hit rate 0.17% among 200,000; AID 1016;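 active means activation factor of 2 or more at 20 µM, a signal rise over negative controls twice the positive control's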
hIAP act confirm = human IAP activation confirmation | shares compounds with hIAP act | purified IAP, CDP-Star luminescence, 30 min; stronger effect = lower value | activation (%Activity, negative = activation), % at 8.3 µM | hit rate 10% among 880 | AID 434926;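 active means at least twofold enzyme activation in any of six single-dose repeats, which the averaged readout prints as negative percent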
The depositor's hits bear a star; i = inactive; . = no result shown. This is a sample that favours compounds with a hit; in the whole collection about 0.77% have one here.

SMILES	hIAP act	bIAP inhibitor	hIAP inh	mIAP block	mIAP act	bIAP act	hIAP act confirm
O=C(N/N=C/c1cccs1)c1cc(-c2ccc(Cl)s2)[nH]n1	2*	.	-102	4	0.96	.	-14
O=C(COc1ccc(Cl)cc1)OCC(=O)N1CCCc2ccccc21	0.64	13	36*	44*	0.56	0.9	-20
COc1cccc(-c2nc(=S)c3c(n2CCCO)CCCC3)c1	2.4*	-3	-138	-14	1.1	1	1
COc1ccccc1C1CCN(C(=O)c2cnn(-c3ccccc3)c2C)CC1	0.98	.	2	6	0.94	.	.
Cc1ccc(C(=O)NC(C)c2nc3ccccc3n2CC(=O)Nc2c(C)cc(C)cc2C)cc1 (centres undefined)	4*	.	-303	-168	2.7*	.	-54
Cc1cc(O)c(-c2cc(C(=O)NCCc3ccc(S(N)(=O)=O)cc3)[nH]n2)cc1C	2.2*	.	-123	22	0.78	.	5
Brc1ccc2[nH]c3c(NCc4ccccn4)ncnc3c2c1	1.2	.	-23	-22	1.2	.	.
CCCC(CCC)C(=O)NCCN1CCOCC1	0.61	3	39*	1	0.99	1	-35
Cn1c(CNC(=O)CNC(=O)c2ccccc2F)cc(=O)n(C)c1=O	0.92	.	8	3	0.97	.	.
CS(=O)(=O)N1CCCC(C(=O)Nc2ccc3c(c2)OCCO3)C1 (centres undefined)	1.1	-13	-7	4	0.96	1.1	.
COc1ccc(C(=O)Nc2cccc3c2C(=O)NC3=O)cc1S(=O)(=O)N1CCOCC1	0.64	-7	36*	7	0.93	1.1	-85*
COc1ccc(CCNC(=O)c2cc(-c3cc(Cl)ccc3O)n[nH]2)cc1OC	2.3*	.	-134	-80	1.8	.	-46
O=C1CCC(C(=O)Nc2cc(C(F)(F)F)ccc2-n2cncn2)=NN1	1.1	.	-7	-10	1.1	.	.
N#Cc1nc(NCC(F)F)nc(Nc2cc(F)cc(F)c2)n1	0.98	.	2	-2	1	.	.
Cc1nc2c3ccccc3nc(NNC(=O)CCC(=O)N3CCCC(C)C3)n2n1 (centres undefined)	2.5*	.	-154	14	0.86	.	-42*
COc1ccc(C(=O)N2CCN(C(=O)CC(C)C)CC2)cc1OC	1.1	0	-8	4	0.96	1	.
CC(=O)Nc1ccc(NC(=O)Nc2cccc(Cl)c2)cc1	1.2	.	-22	-73	1.7	.	.
Cc1cccc(NC(=O)C2CC(=O)n3cnnc3S2)c1 (centres undefined)	2.1*	-1	-114	9	0.91	1	-12
COc1cccc(/C=N/NC(=O)N/N=C/c2cccc(OC)c2O)c1O	2.5*	.	-151	19	0.81	.	4
Cn1cc(S(=O)(=O)Nc2cccc(F)c2)c(=O)n(C)c1=O	0.97	6	3	-17	1.2	0.9	.
Cc1ccc(N(Cc2ccccc2)C(=O)c2cc(S(=O)(=O)N3CCOCC3)ccc2N2CCCC2)cc1	0.94	.	6	-5	1.1	.	.
CN(C)S(=O)(=O)c1cccc(NC(=S)NNC(=O)c2cc3ccccc3cc2O)c1	2.6*	.	-165	10	0.9	.	72
CCn1cc(C(=O)NCCCOC)c(=O)c2cc(S(=O)(=O)N3CCCC3)ccc21	0.61	.	39*	2	0.98	.	-23
Cn1cccc1C(=O)NC(=O)CSc1nc2ccccc2s1	2.1*	11	-107	-1	1	0.9	1
O=C(NNc1nc(=O)c2cccnc2s1)c1ccccc1O	2.9*	8	-186	19	0.81	0.9	14
SMILES	hIAP act	bIAP inhibitor	hIAP inh	mIAP block	mIAP act	bIAP act	hIAP act confirm
N#CCN1C(=S)N=C(Nc2cccc(Cl)c2)C12CCCCC2	2.1*	-2	-106	-13	1.1	1	-55*
Cc1ccccc1NC(=O)CN1CCC(NC(=O)Nc2ccccc2)CC1	1.4	-129	-44	-12	1.1	2.3*	.
O=C(NC(=S)NN1CCOCC1)c1cc(Br)ccc1Cl	1	.	0	-1	1	.	.
Cc1c(C(=O)N/N=C/c2c(O)ccc3ccccc23)nnn1-c1nonc1N	2*	.	-105	21	0.79	.	-86*
CC(OC(=O)c1cnc(Cl)c(Cl)c1)C(=O)NCc1ccccc1 (centres undefined)	0.95	.	5	-6	1.1	.	.
Cc1ccc(C)[n+](CC(=O)N2CCCCC2)c1	1	-2	-2	-1	1	1	.
CC(CNC(=O)CCn1ccc2cc(S(=O)(=O)N3CCCC3)ccc21)c1ccccc1 (centres undefined)	1.1	.	-7	-4	1	.	.
Cc1cccc(OCC(=O)NNC(=O)CCCCC(=O)NNC(=O)COc2cccc(C)c2)c1	3.2*	.	-224	14	0.86	.	-33
Cc1cccc(OCC(=O)NNC(=O)c2ccc3nc[nH]c3c2)c1	2.4*	.	-136	0	1	.	-117*
Cn1c(C(O)c2ccc3c(c2)OCO3)nc2ccccc21 (centres undefined)	1.4	-32	-36	12	0.88	1.3	.
O=C(Nc1ccc(F)cc1F)c1cc(-c2ccco2)nc2ccccc12	0.92	.	8	14	0.86	.	.
CCOc1ccc(CCNC(=O)c2cc(-c3ccccc3)c(N3CCOCC3)s2)cc1OCC	2.5*	.	-152	-116	2.2*	.	1
COC(=O)/C=C1\S/C(=N/NC(=O)c2ccccc2)NC1=O	1.3	-24	-30	16	0.84	1.2	.
CCn1cc(C(=O)N[C@@H](CCSC)C(=O)NCCCn2ccnc2)c(=O)c2cc3c(cc21)OCO3	1.1	.	-13	-8	1.1	.	.
COc1cc(OC)cc(C(=O)NC2CCN(Cc3nnnn3Cc3ccc(F)cc3)CC2)c1	1.1	5	-10	0	1	1	.
Cn1cc(/C=C(\NC(=O)c2ccccc2Cl)C(=O)NCCCN2CCOCC2)c2ccccc21	1.1	.	-9	-1	1	.	.
Cc1cc(=O)n2[nH]c(C(=O)O)nc2n1	1.1	6	-13	12	0.88	0.9	.
O=C(/C=C/c1ccco1)NC(=S)Nc1ccccc1N1CCCC1	1	3	-2	11	0.89	1	.
Cn1c(-c2ccc3c(c2)OCO3)cnc1NCc1ccc(Cl)cc1	0.93	i	7	9	0.91	6.4*	.
CCn1cc(CN2CCN(C)C(CCO)C2)c2ccccc21 (centres undefined)	2.8*	.	-185	-2	1	.	29
COc1ccc(S(=O)(=O)N2CCCOC2CNC(=O)C(=O)NCCc2ccco2)cc1OC (centres undefined)	1.1	.	-14	2	0.98	.	.
